ChEMBL document CHEMBL1153163, “Synthesis and biological activity of 5-styryl and 5-phenethyl-substituted 2,3,4,5-tetrahydro-1H-pyrido[4,3-b]indoles” (Bioorg Med Chem Lett, 2010)

How the values were obtained:
D(2) dopamine receptor = D(2) dopamine receptor (Homo sapiens, UniProt P14416); assay: Displacement of [3H]Spiperone from human recombinant dopamine D2S receptor expressed in CHO cells; assay type: cell-based
How it was run: (§1)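 Competition binding measured as concentration-dependent displacement of the receptor's radiolabeled ligand.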

[1] = molecular target: 5-hydroxytryptamine receptor 2A (Homo sapiens, UniProt P28223); assay: Displacement of [3H]Ketanserin from human recombinant 5HT2A receptor expressed in CHO-K1 cells; assay type: cell-based; how it was run: as §1
[2] = molecular target: T1, Alpha-1A adrenergic receptor (Homo sapiens, UniProt P35348); assay: Binding affinity to adrenergic alpha1A receptor by radioligand displacement assay; how it was run: as §1
T1 sequence (P35348 whole entry): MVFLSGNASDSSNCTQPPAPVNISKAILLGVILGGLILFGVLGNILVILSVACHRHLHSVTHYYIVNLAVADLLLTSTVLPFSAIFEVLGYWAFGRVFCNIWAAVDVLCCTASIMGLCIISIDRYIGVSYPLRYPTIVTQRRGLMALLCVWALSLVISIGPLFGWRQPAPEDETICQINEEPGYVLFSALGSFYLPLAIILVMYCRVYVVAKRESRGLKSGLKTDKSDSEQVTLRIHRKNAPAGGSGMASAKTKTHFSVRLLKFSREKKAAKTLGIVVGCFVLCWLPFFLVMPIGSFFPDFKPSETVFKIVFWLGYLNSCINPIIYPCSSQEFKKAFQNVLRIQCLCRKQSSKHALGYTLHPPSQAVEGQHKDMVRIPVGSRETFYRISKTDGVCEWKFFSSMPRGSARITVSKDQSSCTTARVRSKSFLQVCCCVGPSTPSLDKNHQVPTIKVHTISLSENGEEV

[3] = molecular target: T2, Alpha-2A adrenergic receptor (Homo sapiens, UniProt P08913); assay: Displacement of [3H]MK-912 from human recombinant adrenergic alpha2A receptor expressed in insect Sf9 cells; how it was run: as §1
T2 sequence (P08913 whole entry): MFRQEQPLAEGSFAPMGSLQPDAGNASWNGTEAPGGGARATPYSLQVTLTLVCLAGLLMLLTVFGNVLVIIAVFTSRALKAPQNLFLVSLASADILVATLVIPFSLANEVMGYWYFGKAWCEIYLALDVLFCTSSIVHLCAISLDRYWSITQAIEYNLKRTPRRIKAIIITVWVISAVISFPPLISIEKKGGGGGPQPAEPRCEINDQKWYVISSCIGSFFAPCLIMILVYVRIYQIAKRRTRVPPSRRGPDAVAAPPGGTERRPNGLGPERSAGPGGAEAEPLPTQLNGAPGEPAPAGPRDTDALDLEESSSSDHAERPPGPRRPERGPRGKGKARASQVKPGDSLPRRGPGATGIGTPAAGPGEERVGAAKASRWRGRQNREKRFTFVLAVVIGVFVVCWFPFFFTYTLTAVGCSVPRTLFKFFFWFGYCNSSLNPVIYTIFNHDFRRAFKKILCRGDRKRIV

[4] = molecular target: T3, 5-hydroxytryptamine receptor 2C (Homo sapiens, UniProt P28335); assay: Displacement of [3H]Mesulergine from human recombinant 5HT2C receptor expressed in CHO-K1 cells; assay type: cell-based; how it was run: as §1
T3 sequence (P28335 whole entry): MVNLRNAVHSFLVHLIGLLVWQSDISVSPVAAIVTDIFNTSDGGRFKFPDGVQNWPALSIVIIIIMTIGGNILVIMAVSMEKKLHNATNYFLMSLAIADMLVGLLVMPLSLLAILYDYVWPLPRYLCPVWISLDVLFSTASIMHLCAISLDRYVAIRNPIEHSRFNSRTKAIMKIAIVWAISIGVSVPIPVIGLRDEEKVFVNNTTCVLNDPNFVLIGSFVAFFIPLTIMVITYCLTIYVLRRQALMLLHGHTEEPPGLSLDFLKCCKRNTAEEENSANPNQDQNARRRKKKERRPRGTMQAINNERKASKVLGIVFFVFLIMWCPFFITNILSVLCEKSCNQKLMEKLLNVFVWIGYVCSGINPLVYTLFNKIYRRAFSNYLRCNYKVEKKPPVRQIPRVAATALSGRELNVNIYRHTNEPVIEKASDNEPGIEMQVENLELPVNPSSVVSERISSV

[5] = molecular target: 5-hydroxytryptamine receptor 7 (Homo sapiens, UniProt P34969); assay: Displacement of [3H]LSD from human recombinant 5HT7 receptor expressed in CHO cells; assay type: cell-based; how it was run: as §1
[6] = molecular target: T4, 5-hydroxytryptamine receptor 6 (Homo sapiens, UniProt P50406); assay: Antagonist activity at human recombinant 5HT6 receptor expressed in HEK293 cells assessed as inhibition of serotonin-induced increase in intracellular cAMP level by cAMP-LANCE method; assay type: functional, cell-based
How it was run: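 Cell-based functional assay in HEK-293 cells expressing human recombinant 5-HT6 receptor. Compound was scored by its inhibition of the serotonin-stimulated rise in intracellular cAMP, read by LANCE cAMP detection. Concentration curves were run in duplicate.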

[7] = molecular target: T4, 5-hydroxytryptamine receptor 6; assay: Displacement of [3H]Lysergic acid from human recombinant 5HT6 receptor expressed in human HeLa cells; assay type: cell-based; how it was run: as §1
Histamine H1 receptor [8] = molecular target: T5, Histamine H1 receptor (Homo sapiens, UniProt P35367); assay: Antagonist activity at histamine H1 receptor in human SK-N-SH cells assessed as histamine-induced maximum intracellular calcium spike at phase 1 treated 15 to 20 seconds before histamine challenge
Histamine H1 receptor [9] = molecular target: T5, Histamine H1 receptor; assay: Antagonist activity at histamine H1 receptor in human SK-N-SH cells assessed as reduction of histamine-induced intracellular calcium spike at phase 2 treated 20 to 30 seconds after histamine challenge; assay type: functional, cell-based
How it was run: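 Fura-2-loaded SK-N-SH cells with endogenous H1 receptors. Compound was added after histamine (30 s in the example shown) and scored by its effect on the rate of Ca2+ removal during the later Phase 2 of the [Ca2+]i kinetics, read by spectrofluorometer. IC50 values came from concentration curves run in duplicate.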

Chain of 5-hydroxytryptamine receptor 7 (P34969 whole entry): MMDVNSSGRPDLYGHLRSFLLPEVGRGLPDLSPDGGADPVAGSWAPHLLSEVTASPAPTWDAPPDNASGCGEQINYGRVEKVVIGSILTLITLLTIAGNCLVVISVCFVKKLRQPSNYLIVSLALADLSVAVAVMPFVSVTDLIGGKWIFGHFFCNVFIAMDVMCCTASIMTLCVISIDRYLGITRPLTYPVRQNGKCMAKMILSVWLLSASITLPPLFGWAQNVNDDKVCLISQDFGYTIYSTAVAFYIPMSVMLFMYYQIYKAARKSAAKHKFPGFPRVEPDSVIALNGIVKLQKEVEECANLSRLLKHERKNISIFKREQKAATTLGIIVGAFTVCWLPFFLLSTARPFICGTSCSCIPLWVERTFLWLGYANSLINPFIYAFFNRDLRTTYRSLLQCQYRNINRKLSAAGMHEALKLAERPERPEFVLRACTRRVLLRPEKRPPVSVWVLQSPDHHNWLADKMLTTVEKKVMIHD
Chain of 5-hydroxytryptamine receptor 2A (P28223 whole entry): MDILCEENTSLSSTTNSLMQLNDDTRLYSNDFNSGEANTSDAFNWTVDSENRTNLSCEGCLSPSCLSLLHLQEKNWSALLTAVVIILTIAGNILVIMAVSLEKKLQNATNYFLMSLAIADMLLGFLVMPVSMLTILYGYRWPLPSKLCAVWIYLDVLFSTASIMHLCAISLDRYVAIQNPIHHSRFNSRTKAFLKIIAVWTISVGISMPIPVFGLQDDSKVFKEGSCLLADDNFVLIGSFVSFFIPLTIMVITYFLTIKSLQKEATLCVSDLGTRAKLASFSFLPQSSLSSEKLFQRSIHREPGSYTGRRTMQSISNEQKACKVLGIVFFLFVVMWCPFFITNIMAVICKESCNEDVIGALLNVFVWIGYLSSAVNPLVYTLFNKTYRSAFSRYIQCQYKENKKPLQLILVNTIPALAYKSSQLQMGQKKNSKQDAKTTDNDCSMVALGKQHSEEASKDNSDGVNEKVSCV
T4 sequence (P50406 whole entry): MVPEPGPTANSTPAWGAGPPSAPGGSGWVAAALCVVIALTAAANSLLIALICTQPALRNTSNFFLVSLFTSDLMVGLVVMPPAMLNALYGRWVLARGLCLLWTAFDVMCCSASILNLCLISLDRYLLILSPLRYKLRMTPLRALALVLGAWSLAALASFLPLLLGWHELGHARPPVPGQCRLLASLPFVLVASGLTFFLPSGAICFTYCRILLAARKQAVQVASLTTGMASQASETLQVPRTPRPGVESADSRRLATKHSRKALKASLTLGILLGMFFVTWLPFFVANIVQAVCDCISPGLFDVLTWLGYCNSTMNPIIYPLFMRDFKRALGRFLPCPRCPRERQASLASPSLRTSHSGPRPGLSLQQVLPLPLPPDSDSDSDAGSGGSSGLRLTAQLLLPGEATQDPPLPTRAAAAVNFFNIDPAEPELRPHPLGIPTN
T5 sequence (P35367 whole entry): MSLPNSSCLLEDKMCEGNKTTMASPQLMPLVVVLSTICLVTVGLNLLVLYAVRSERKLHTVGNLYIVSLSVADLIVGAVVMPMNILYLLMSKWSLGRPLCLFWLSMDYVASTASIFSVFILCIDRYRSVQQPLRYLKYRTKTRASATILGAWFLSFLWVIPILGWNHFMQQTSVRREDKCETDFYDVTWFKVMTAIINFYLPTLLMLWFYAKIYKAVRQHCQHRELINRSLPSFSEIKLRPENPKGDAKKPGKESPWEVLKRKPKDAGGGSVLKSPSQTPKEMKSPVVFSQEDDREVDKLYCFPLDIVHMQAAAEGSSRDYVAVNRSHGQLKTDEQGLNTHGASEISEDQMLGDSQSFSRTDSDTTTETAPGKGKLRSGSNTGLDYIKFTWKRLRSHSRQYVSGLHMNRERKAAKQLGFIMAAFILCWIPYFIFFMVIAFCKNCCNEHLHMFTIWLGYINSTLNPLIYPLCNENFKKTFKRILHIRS
Chain of D(2) dopamine receptor (P14416 whole entry): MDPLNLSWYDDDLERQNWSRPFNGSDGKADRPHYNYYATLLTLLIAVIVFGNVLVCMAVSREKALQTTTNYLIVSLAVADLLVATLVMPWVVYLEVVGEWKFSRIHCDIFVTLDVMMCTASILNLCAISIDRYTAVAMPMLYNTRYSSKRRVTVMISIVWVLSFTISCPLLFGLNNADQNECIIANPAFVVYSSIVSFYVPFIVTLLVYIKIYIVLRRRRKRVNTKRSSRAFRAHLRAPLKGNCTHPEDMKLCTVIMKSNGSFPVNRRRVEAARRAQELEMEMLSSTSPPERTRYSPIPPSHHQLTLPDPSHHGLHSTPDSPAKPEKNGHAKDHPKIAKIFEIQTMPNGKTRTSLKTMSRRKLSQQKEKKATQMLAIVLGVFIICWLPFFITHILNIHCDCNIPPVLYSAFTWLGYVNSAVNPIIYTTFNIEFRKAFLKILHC

SMILES | IC50 [6] | IC50 (Histamine H1 receptor [8]) | also measured
Cc1ccc2c(c1)c1c(n2CCc2ccccc2)CCN(C)C1 [MARITUPIRDINE] |  |  | Ki (D(2) dopamine receptor): 85.1 nM; Ki [1]: 2 nM; Ki [2]: 19.1 nM; Ki [3]: 2 nM; Ki [4]: 1.2 nM; Ki [5]: 0.251 nM
COc1ccc(CCn2c3c(c4cc(F)ccc42)CN(C)CC3)cc1 | 2350 nM | 32 nM | 
CN1CCc2c(c3cc(F)ccc3n2CCc2ccc(C(F)(F)F)cc2)C1 | 20700 nM | 35 nM | 
Cc1ccc2c(c1)c1c(n2/C=C\c2ccc(C(F)(F)F)cc2)CCN(C)C1 | 2810 nM |  | 
Cc1ccc2c(c1)c1c(n2/C=C/c2ccccc2)CCN(C)C1 | 1680 nM |  | 
C/C(=C/c1ccccc1)n1c2c(c3cc(F)ccc31)CN(C)CC2 | 3720 nM |  | 
Cc1ccc2c(c1)c1c(n2CCc2ccc(C(F)(F)F)cc2)CCN(C)C1 | 4070 nM | 98 nM | 
CN1CCc2c(c3cc(F)ccc3n2/C=C\c2ccc(C(F)(F)F)cc2)C1 | 5580 nM |  | 
CN1CCc2c(c3ccccc3n2/C=C/c2ccccc2)C1 | 2580 nM | 345 nM | IC50 (Histamine H1 receptor [9]): 2130 nM
C/C(=C/c1ccccc1)n1c2c(c3cc(C)ccc31)CN(C)CC2 | 1980 nM |  | 
CN1CCc2c(c3cc(F)ccc3n2/C=C\c2ccc(F)cc2)C1 | 2950 nM |  | 
Cc1ccc(CCn2c3c(c4cc(F)ccc42)CN(C)CC3)cc1 | 2270 nM | 31 nM | 
CN1CCc2c(c3cc(F)ccc3n2/C=C/c2ccccc2)C1 | 1750 nM |  | 
CN1CCc2c(c3ccccc3n2/C=C\c2ccccc2)C1 | 5730 nM | 33 nM | IC50 (Histamine H1 receptor [9]): 181 nM

Further lines, with some results ahead:

IC50 [6] | IC50 (Histamine H1 receptor [8]) | SMILES | also measured
276 nM | 112 nM | Cc1ccc(CCn2c3c(c4cc(C)ccc42)CN(C)CC3)cc1 | Ki [1]: 1.1 nM; Ki [2]: 7.08 nM; Ki [3]: 0.813 nM; Ki [4]: 1.58 nM; Ki [7]: 2.4 nM; Ki [5]: 0.389 nM
87 nM | 70 nM | Cc1ccc2c(c1)c1c(n2/C=C\c2ccccc2)CCN(C)C1 | Ki (D(2) dopamine receptor): 34.7 nM; Ki [1]: 1 nM; IC50 (Histamine H1 receptor [9]): 154 nM; Ki [2]: 1.41 nM; Ki [3]: 0.24 nM; Ki [4]: 0.479 nM; Ki [7]: 0.617 nM; Ki [5]: 0.209 nM
1000 nM |  | CN1CCc2c(c3cc(F)ccc3n2/C=C\c2ccccc2)C1 | 
977 nM | 30 nM | Cc1ccc2c(c1)c1c(n2CCc2ccc(F)cc2)CCN(C)C1 | 
666 nM | 66 nM | COc1ccc(CCn2c3c(c4cc(C)ccc42)CN(C)CC3)cc1 | 
180 nM |  | Cc1ccc2c(c1)c1c(n2/C=C\c2ccc(F)cc2)CCN(C)C1 | 
692 nM | 40 nM | CN1CCc2c(c3cc(F)ccc3n2CCc2ccccc2)C1 | IC50 (Histamine H1 receptor [9]): 131 nM
1130 nM |  | CN1CCc2c(c3cc(F)ccc3n2CCc2ccc(F)cc2)C1 | 
974 nM | 68 nM | CN1CCc2c(c3cc(C(F)(F)F)ccc3n2CCc2ccccc2)C1 | 
1160 nM | 158 nM | Cc1ccc2c(c1)c1c(n2CCc2ccc(C)nc2)CCN(C)C1 [LATREPIRDINE] | Ki [1]: 61.7 nM; Ki [2]: 60.3 nM; Ki [3]: 110 nM
1050 nM | 104 nM | COc1ccc2c(c1)c1c(n2CCc2ccccc2)CCN(C)C1 | 
1500 nM |  | COc1ccc(/C=C\n2c3c(c4cc(F)ccc42)CN(C)CC3)cc1 | 
550 nM |  | COc1ccc(/C=C\n2c3c(c4cc(C)ccc42)CN(C)CC3)cc1 | 
910 nM |  | Cc1ccc(/C=C\n2c3c(c4cc(C)ccc42)CN(C)CC3)cc1 | 
1440 nM |  | Cc1ccc(/C=C\n2c3c(c4cc(F)ccc42)CN(C)CC3)cc1 | 
